# Compounds with a hit are over-represented: about 1.9% of the library has one in this group of screens.
# Yeast superoxide: reduction of superoxide in aged yeast, primary screen, HTS; S. cerevisiae aged cells, superoxide DHE fluorescence; active compounds read low; superoxide response (% of plate mean), % at 10 µM; 0.18% of 330,000 active;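 active = superoxide response under a set limit, about three screen SD below normal, cut at about 65% in these data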;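 also: yeast aged for seven days with compound at 30 °C before DHE staining; 100% = average MFI of all compound-treated wells on the plate with controls excluded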
# T cell HTS: modulators of CD8 T cell-vesicle binding, primary screen, mouse 2C CD8+ T cells, flow cytometry. 2C CD8+ T cell-vesicle binding; active compounds read low. response (vesicle binding), % at 7 µM. 0.068% of 330,000 active. AID 2052, 2009;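 active = response, share of CD8 T cells binding vesicles, and their 90th percentile fluorescence all below set limits, cut at about 80% in these data, passing the limit was not always enough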;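 also: values below 100% mean blocked vesicle binding to the CD8+ T cells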
#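 Test system: purified 2C TCR transgenic mouse naive CD8+ T cells. Probe or stimulus: QL9-peptide-loaded Drosophila micro-vesicles bearing Ld, ICAM-1 and B7-1. Incubation: binding step 1.5 h, 37 °C, antibody labelling 20 min, ice. Measured by: flow cytometry of vesicle-bound cells.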
# beta cell repl: inducers of MIN6 beta-cell proliferation, primary screen, ATP luminescence, uHTS | MIN6 cells proliferation, ATPlite luminescence, 48 h; cells starved in 0.2% serum; 100% = growth in 10% serum | proliferation, % at 10 µM | 0.29% of 330,000 active;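 active = compounds whose signal lies at least 3.5 SD above the mean of all wells on their plate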;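 also: 0% = DMSO-treated cells in low-serum medium and 100% = 10% serum control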
# KLK7 zymogen act: proKLK7 zymogen activators, primary screen, biochemical, fluorescence intensity; AID 652039, 2013; activation, % at 7 µM; 0.9% of 370,000 active; purified proKLK7, EDANS-DABCYL substrate fluorescence; 100% is mature enzyme control, 0% vehicle;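 active = activation above the mean of all tested compounds plus 3 SD, computed per campaign excluding outliers beyond control limits, cut at about 13% in these data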
# Target sequence (P49862 whole entry, looked up): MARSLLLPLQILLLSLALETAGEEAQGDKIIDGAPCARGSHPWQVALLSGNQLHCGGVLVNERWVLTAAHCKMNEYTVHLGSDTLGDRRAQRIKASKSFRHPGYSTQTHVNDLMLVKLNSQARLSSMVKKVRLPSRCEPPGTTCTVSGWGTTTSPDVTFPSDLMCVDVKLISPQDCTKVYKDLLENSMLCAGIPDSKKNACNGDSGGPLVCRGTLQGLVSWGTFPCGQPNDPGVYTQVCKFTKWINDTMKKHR
# V-ATPase pH: regulators of yeast V-ATPase proton pumping, primary screen, pHLuorin cytosolic pH fluorescence; S. cerevisiae; response, % at 10 µM; 0.37% of 350,000 active; AID 504577, 2011; in the data active = response mostly above about 7.3%, no sharp cut-off; inactive = mostly below about 5.4%; also: actives read high
# Rce1 inhib: yeast Rce1p protease inhibitors, primary screen, biochemical, fluorescence, cell-free homogeneous. CAAX prenyl protease 2 (Saccharomyces cerevisiae (strain ATCC 204508 / S288c)), Q03530. yeast membranes, quenched prenylated peptide cleavage fluorescence. calls only. 0.27% of 290,000 active;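 active = fall in fluorescence gain of 50% or more versus controls, with final raw signal at or below 3038400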;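 also: plate controls were neutral control wells for no effect and wells lacking membranes for full effect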
# Target sequence (Q03530 whole entry, looked up): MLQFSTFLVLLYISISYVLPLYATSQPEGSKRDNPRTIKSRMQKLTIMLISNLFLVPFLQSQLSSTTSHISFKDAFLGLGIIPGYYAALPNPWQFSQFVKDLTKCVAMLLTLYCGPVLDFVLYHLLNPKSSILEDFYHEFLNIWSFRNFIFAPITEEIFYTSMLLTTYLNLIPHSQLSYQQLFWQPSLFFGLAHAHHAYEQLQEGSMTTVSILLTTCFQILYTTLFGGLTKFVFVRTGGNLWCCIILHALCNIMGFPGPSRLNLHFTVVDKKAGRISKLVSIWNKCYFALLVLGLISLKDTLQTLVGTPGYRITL
# Numbers without * were called inactive; i = inactive; nt = no result shown; + = active, no number.
SMILES,Yeast superoxide,T cell HTS,beta cell repl,KLK7 zymogen act,V-ATPase pH,Rce1 inhib
COc1ccc2[nH]c(C(=O)N(Cc3ccccn3)Cc3ccccn3)cc2c1,116,242,-3,4,37*,i
CCCCNC(=S)NNC(=O)CCn1cc(C)cn1,110,234,1,0,-2,+
Cc1ccc(S(=O)(=O)N2CCOCC2)cc1C(=O)OCC(=O)N(Cc1ccccc1)C(C)C,92,549,-1,0,-3,nt
O=C(COC(=O)c1cccc(Cl)c1)NCCN1C(=O)CSC1=O,96,147,-1,0,16*,i
COc1ccc(-n2c(SCc3ccc([N+](=O)[O-])cc3)nnc2-c2ccc(C)cc2)cc1,95,725,-3,-1,4,+
CCCCOc1ccc(Cc2c(COCC)[nH]c(=S)[nH]c2=O)cc1,95,215,1,0,3,+
C=CCCC1CN(CC=C)S(=O)(=O)c2c(F)cccc2O1 (configuration not stated),nt,nt,nt,0,nt,nt
O=C(Nc1ncccn1)c1ccc([N+](=O)[O-])cc1,111,186,-2,0,1,+
COC(=O)c1cccc2c([N+](=O)[O-])c(NC(C)=O)cc(C(=O)OC)c12,nt,nt,nt,0,nt,nt
CCCCn1c(=NC(=O)c2cccnc2)c(C(=O)OCC)cc2c(=O)n3ccccc3nc21,nt,nt,nt,4,1,i
CCCCn1c(=N)n(CC(O)c2ccccc2)c2ccccc21 (configuration not stated),108,604,-4,0,6,i
N#Cc1sc2nc(N3CCCCC3)c3c(c2c1N)CCCC3,100,344,-6,0,-2,i
O=C(c1cccc(S(=O)(=O)N2CCOCC2)c1)N1CCN(c2ccc(F)cc2)CC1,88,169,-2,-1,18*,i
CC(c1nc2ccccc2[nH]1)n1c(=O)c(-c2cccnc2)nc2ccccc21 (configuration not stated),nt,nt,nt,-2,nt,nt
CCOC(=O)C(=CNc1nc(-c2ccc3ccccc3c2)cs1)C(=O)OCC,92,261,-3,-20,2,i
CCOC(=O)c1cc2c(=O)[nH]ccc2nc1C,109,i,1,2,0,+
O=C1NC(=O)C(c2ccccc2)(c2ccccc2)N1S(=O)(=O)c1ccccc1,nt,nt,nt,0,4,nt
O=C(NCCc1ccccc1)C1CCN(c2ncccn2)CC1,68,242,1,1,14*,i
CCN(Cc1ccccc1)C(=O)COC(=O)[C@@H]1CCCN1C(=O)c1cccs1,100,368,-3,0,-2,nt
O=C(c1cc(-c2ccc(F)cc2)nc2ccccc12)N1CCC1,89,288,-4,0,1,nt
CC(NCC(=O)Nc1ccccc1C(=O)NC1CC1)c1cccc(C(F)(F)F)c1 (configuration not stated),94,i,-6,0,2,nt
CC(c1ccco1)N(C(=O)c1cc(Cl)cc(Cl)c1)c1ccccn1 (configuration not stated),101,301,0.0*,0,2,i
COc1ccc(/C=C/C(=O)OCC(=O)N2CCCCCC2)cc1OC,94,430,-1,4,1,nt
CCCC[C@H]1C2CC(OC(=O)Nc3ccccc3C)C(C2)[C@H]2CCCCN21 (some centres not stated),nt,nt,nt,0,nt,nt
Cc1cc(N2CCN(C(=O)OC(C)(C)C)C[C@H]2C)ccc1N1C[C@@H](C)O[C@@H](C)C1,nt,nt,nt,0,nt,nt
SMILES,Yeast superoxide,T cell HTS,beta cell repl,KLK7 zymogen act,V-ATPase pH,Rce1 inhib
O=C(CSc1ncnc2ccccc12)Nc1ccc2c(c1)OCO2,94,249,-1,0,0,i
O=C1CSc2ccc(C(=O)N3CCCC(C(=O)N4CCCCC4)C3)cc2N1 (configuration not stated),nt,nt,nt,0,nt,nt
CC(C)[C@H](NC(=O)OCc1ccccc1)C(=O)OCC(=O)c1ccccc1,96,181,4,0,2,nt
COC(=O)c1ccc(S(=O)(=O)NCc2ccc(S(N)(=O)=O)cc2)n1C,112,514,-3,-1,9,nt
COc1cc(/C=N/NC(=O)c2ccc(=O)[nH]n2)ccc1O,99,290,0.0*,0,4,i
COc1ccc(NC(C)=O)cc1NC(=O)c1cccc(S(=O)(=O)N2CCc3ccccc32)c1,95,175,-3,1,-2,nt
Clc1cccc(Cc2c(C3CCCCC3)nc3ccc(Br)cn23)c1,nt,nt,nt,1,nt,nt
Oc1ccc(-c2nc3ccccn3c2NCc2ccc3c(c2)OCO3)cc1,106,380,0,-125,-6,+
CC(C)[C@H](NC(=O)OCc1ccccc1)C(=O)OCC(=O)Nc1c(F)cccc1F,81,551,0,0,2,+
COc1ccc2c(c1OC)C(=O)OC2C/C(=N\NC(N)=O)c1ccccc1 (configuration not stated),112,234,-1,1,-3,i
COc1ccc(NC(=O)NCCc2ccc(Cl)cc2)cc1OC,90,856,0,0,0,i
CN(C)CC(C)(C)CNC(=S)NCc1ccc2c(c1)OCO2,103,490,0,0,2,+
COc1ccc(CCN(C)C(=O)c2cc(-c3ccccc3)nc3ccccc23)cc1OC,97,166,0,0,-2,i
Cc1cc(Cl)c(S(N)(=O)=O)cc1OCC(N)=O,110,344,-3,0,1,i
CC(NC(=O)OCc1ccccc1)C(=O)Oc1cc2oc(=O)cc(-c3ccccc3)c2cc1Cl (configuration not stated),172,363,0,24*,-1,i
CC(C)(C)NC(=O)C(c1ccc(C(F)(F)F)cc1)n1c(=O)c(-c2ccco2)nc2ccccc21 (configuration not stated),nt,nt,nt,-2,nt,nt
CCc1c2c(nc3ccc(OC(=O)N4CCC(N5CCCCC5)CC4)cc13)-c1cc3c(c(=O)n1C2)COC(=O)[C@]3(O)CC,126,52,-8,63*,0,i
O=C(NCCOc1ccccc1)C1Nc2ccc(OC(F)(F)F)cc2C2C=CCC12 (configuration not stated),104,701,-4,-1,17*,i
CCN(CC)S(=O)(=O)c1cc(OCC(N)=O)c(C)cc1Cl,103,213,0,0,14*,i
O=C(CCc1ccccc1)N[C@H]1[C@H](O)CCC[C@]12C(=O)N(Cc1ccccc1)c1ccccc12,nt,nt,nt,0,nt,nt
CC(C)=CC(=O)O[C@@H]1Cc2cc3ccc(=O)oc3cc2OC1(C)C,98,178,-2,0,-3,nt
Cc1c(Cl)c([N+](=O)[O-])nn1CC(=O)N1CCCc2ccccc21,108,378,-2,0,-1,+
O=C1C(=O)N(CCCn2ccnc2)C(c2ccc([N+](=O)[O-])cc2)/C1=C(\O)c1ccc2c(c1)OCCO2 (configuration not stated),112,0.0*,-1,0,-1,nt

# Source: PubChem BioAssay (several laboratories)
